A selection: hits, their analogues and other compounds. The true share with any hit is near 1.3%.
procasp7 counter – procaspase-7 activators, primary screen, counter-screen for procaspase-3 activator project, biochemical, absorbance, HTS, human | Caspase-7 (Homo sapiens), P55210 | recombinant procaspase-7, Ac-DEVD-pNA absorbance 405 nm; D23A/D198A/D206A triple mutant, cannot self-cleave; scale: DMSO 0, 5 µM enzyme 100 | activation, % at 8.5 µM | actives 0.093% (n = 330,000);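 active means percent activation above the screen-wide mean plus 3 SD, cut at about 25% in these data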
Target sequence (P55210 whole entry D23A/D198A/D206A): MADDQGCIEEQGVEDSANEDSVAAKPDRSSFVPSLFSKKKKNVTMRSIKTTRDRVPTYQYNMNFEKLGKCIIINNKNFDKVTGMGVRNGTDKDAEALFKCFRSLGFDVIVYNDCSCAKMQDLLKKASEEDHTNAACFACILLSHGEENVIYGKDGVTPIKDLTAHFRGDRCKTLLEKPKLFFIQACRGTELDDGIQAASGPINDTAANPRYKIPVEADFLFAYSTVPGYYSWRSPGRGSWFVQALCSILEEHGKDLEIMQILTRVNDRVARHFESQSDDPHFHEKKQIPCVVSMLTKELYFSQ
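buffer or medium = Zinc-free HEPES/NaCl buffer, pH 7.4 | material = Procaspase-7 triple mutant (PC-7 D3A) | input = 2 µM procaspase-7 mutant as dispensed | signal = Epi-absorbance of released pNA at 405 nm, two timepoints | timing = 1 h preincubation, 2 h reaction | replicates = singlicate compound testing | evaluation = % activation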
CHT block – inhibitors of human choline transporter CHT; High affinity choline transporter 1 (Homo sapiens), Q9GZV3; B-score at 10 µM; CHT-expressing cells, membrane potential dye, choline response; hits give low values; actives 0.86% (n = 310,000);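 active means B-score over 3 SD under the library average, and starting fluorescence ratio not unusually high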;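 further: choline stimulus applied at its EC90 after an EC20 pre-addition; B-score computed on integrated fluorescence ratio after choline addition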
CHT PAM – CHT positive allosteric modulators, primary screen, cell-based, membrane potential dye, choline EC20 | High affinity choline transporter 1 (Homo sapiens), Q9GZV3 | CHT-expressing cells; hits give high values; LV-AA mutant CHT in HEK293 cells | B-score at 10 µM | actives 0.49% (n = 310,000) | AID 488977, 2010;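 active means initial fluorescence not abnormally high and integrated response B-score, plate-corrected, over 3 SD above library mean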
procasp3 activ – activators of human procaspase-3 D3A mutant, primary screen, biochemical, absorbance, PC-3 D3A mutant, single concentration; actives 0.11% (n = 330,000); activation, % at 8.5 µM; AID 463141, 2010; recombinant procaspase-3 D3A, Ac-DEVD-pNA absorbance 405 nm; Caspase-3 (Homo sapiens), P42574;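 active means activation above the mean of all tested compounds plus 3 SD, cut at about 21% in these data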
Target sequence (P42574 whole entry D9A/D28A/D175A): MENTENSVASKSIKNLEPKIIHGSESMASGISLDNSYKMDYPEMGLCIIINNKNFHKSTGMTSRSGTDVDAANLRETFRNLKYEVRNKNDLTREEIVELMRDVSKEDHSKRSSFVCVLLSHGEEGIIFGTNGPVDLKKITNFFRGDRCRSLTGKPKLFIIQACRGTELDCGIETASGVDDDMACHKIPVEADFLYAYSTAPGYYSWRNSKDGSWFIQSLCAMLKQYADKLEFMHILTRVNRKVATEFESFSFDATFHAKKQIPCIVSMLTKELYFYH
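Test system: Procaspase-3 D3A mutant; medium: Zinc-free HEPES/NaCl buffer with 0.01% Triton X-100 at pH 7.4; reagent: DEVD-pNA substrate; doses: one concentration, 8.5 µM nominal, 0.8% DMSO; times: 1 h preincubation plus 2 h reaction at 25 °C; signal: Epi-absorbance at 405 nm of released p-nitroaniline, 0 and 120 min; replicates: singlicate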
CHT act confirm – CHT activators, confirmation, cell-based, membrane potential dye, duplicate | activation, % at 10 µM | AID 504833, 2011 | actives 91% (n = 2,500) | CHT-expressing cells, membrane potential dye fluorescence (FDSS); % of choline EC20–EC90 response window; HEK293 expressing CHT LV-AA mutant; choline added at its EC20 | shares compounds with CHT PAM;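 active means primary screen active, with duplicate mean activation above negative control mean plus 3 SD, cut at about 11% in these data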
HEK293 MP dye – membrane potential response in parental HEK293 cells, counter-screen for CHT activator project, cell-based, membrane potential dye. shares compounds with CHT PAM. membrane potential dye fluorescence (FDSS); measured after EC20 choline addition. ratio readout change at 10 µM, hits read low. actives 62% (n = 2,500). AID 623908, 2012;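 active means duplicate-averaged ratio beyond 3 SD from buffer wells, up or down, though filed actives are nearly all decreases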
A number is an active result.

How did O=C(NC1CCS(=O)(=O)C1)c1ccc(S(=O)(=O)NCC2CCCO2)cc1 (stereo not given) do in these assays?
procasp7 counter: inactive; CHT block: inactive; CHT PAM: inactive; procasp3 activ: inactive

Results for N[C@@H](Cc1ccccc1)C(=O)N1CCC(C(=O)N[C@@H](CCC(=O)O)C(=O)O)CC1 ?
procasp7 counter: inactive; CHT block: inactive; CHT PAM: inactive; procasp3 activ: inactive

How did Cc1ccc(CNC(=O)C(=O)NCCC2CCCCN2S(=O)(=O)c2ccccc2)cc1 (stereo not given) do in these assays?
procasp7 counter: inactive; CHT block: inactive; CHT PAM: 8.53; procasp3 activ: inactive; CHT act confirm: inactive; HEK293 MP dye: inactive

What do the screens show for `Cc1cc(C)c(S(=O)(=O)c2ccccc2Cl)c(=O)[nH]1`?
procasp7 counter: inactive; CHT block: inactive; CHT PAM: inactive; procasp3 activ: inactive

Results for COc1ccccc1N(C(=O)c1ccco1)C(C(=O)NC1CCCC1)c1cccs1 (stereo not given) ?
procasp7 counter: inactive; CHT block: inactive; CHT PAM: 11; procasp3 activ: inactive; CHT act confirm: 23; HEK293 MP dye: inactive

How did Cc1ccc(S(=O)(=O)/N=C(/Nc2ccc(O)c(C(=O)O)c2)c2ccccc2)cc1 do in these assays?
procasp7 counter: inactive; procasp3 activ: inactive

How did COc1ccc(COc2ccc(S(=O)(=O)N3CCCC3)cc2C(N)=O)cc1F do in these assays?
procasp7 counter: inactive; CHT block: inactive; CHT PAM: inactive; procasp3 activ: inactive

Results for O=[N+]([O-])c1ccc(-c2csc3[n+]2CCS3)cc1 ?
procasp7 counter: inactive; CHT block: inactive; CHT PAM: 8.89; procasp3 activ: inactive; CHT act confirm: 74.3; HEK293 MP dye: -69.2

What do the screens show for `Cc1ccccc1SCC(=O)Nc1cc(C(F)(F)F)ccc1N1CCOCC1`?
procasp7 counter: inactive; CHT block: inactive; CHT PAM: inactive; procasp3 activ: inactive; CHT act confirm: 36; HEK293 MP dye: inactive

What do the screens show for `Cc1cc(C)c(S(=O)(=O)Nc2ccc(O)c(Sc3ncn[nH]3)c2)cc1C`?
procasp7 counter: inactive; CHT block: inactive; CHT PAM: inactive; procasp3 activ: inactive

What do the screens show for `CCCNC(=O)C(Cc1ccc(C(F)(F)F)cc1)NC(=O)c1ccc(C#N)cc1` (stereo not given)?
procasp7 counter: inactive; procasp3 activ: inactive

How did CCOC(=O)C1C(C)N=C2SCC(=O)N2C1c1cccc(Br)c1 (stereo not given) do in these assays?
procasp7 counter: inactive; CHT block: inactive; CHT PAM: inactive; procasp3 activ: inactive; CHT act confirm: inactive; HEK293 MP dye: inactive

What do the screens show for `COc1c(/C=C2\SC(=Nc3ccccc3Cl)NC2=O)cccc1[N+](=O)[O-]`?
procasp7 counter: inactive; CHT block: inactive; CHT PAM: inactive; procasp3 activ: inactive

How did COc1ccc(-n2c(-c3ccc(Cl)cc3)c[n+]3c2CCCCC3)cc1 do in these assays?
procasp7 counter: inactive; CHT block: inactive; CHT PAM: 12; procasp3 activ: inactive; CHT act confirm: 44; HEK293 MP dye: inactive

How did Cc1cc(OCC(=O)NCCCN2CCOCC2)c2c(C)cc(=O)oc2c1 do in these assays?
procasp7 counter: inactive; CHT block: inactive; CHT PAM: 6.5; procasp3 activ: inactive; CHT act confirm: 60; HEK293 MP dye: -52

How did NC(N)=Nc1nc(-c2ccccc2)c2ccccc2n1 do in these assays?
procasp7 counter: inactive; CHT block: inactive; CHT PAM: 8.07; procasp3 activ: inactive; CHT act confirm: 24.1; HEK293 MP dye: -52.1

Results for Cc1ccc(-c2c3c(=O)n(C)c(=O)n(C)c3cn2CCCN2CCOCC2)cc1 ?
procasp7 counter: inactive; CHT block: inactive; CHT PAM: 8.05; procasp3 activ: inactive; CHT act confirm: 69.9; HEK293 MP dye: -67.8

Results for CCC(=O)NCC(c1ccco1)N1CCN(c2ccc(OC)cc2)CC1 (stereo not given) ?
procasp7 counter: inactive; CHT block: inactive; CHT PAM: inactive; procasp3 activ: inactive

What do the screens show for `CCn1c(SCC(=O)Nc2ccc(C(=O)OC)cc2)nnc1-c1cccs1`?
procasp7 counter: inactive; CHT block: inactive; CHT PAM: inactive; procasp3 activ: inactive

What do the screens show for `COc1ccc(Nc2ccc3c(c2)=NC2(CCCCC2)[N+]=3[O-])cc1`?
procasp7 counter: inactive; CHT block: inactive; CHT PAM: 7.19; procasp3 activ: inactive; CHT act confirm: 50.8; HEK293 MP dye: -73.3

What do the screens show for `CCCN(CC(=O)Nc1ccccc1OC)C(=O)CSc1ccc(Br)cc1C`?
procasp7 counter: inactive; procasp3 activ: inactive

What do the screens show for `O=C(c1ccc(CS(=O)c2ccccc2Cl)o1)N1CCN(c2ccccc2)CC1` (stereo not given)?
procasp7 counter: inactive; CHT block: inactive; CHT PAM: 6.4; procasp3 activ: inactive; CHT act confirm: 17; HEK293 MP dye: inactive

Results for COc1ccc(OC)c(S(=O)(=O)N2CCN(Cc3ccccc3)CC2)c1 ?
procasp7 counter: inactive; CHT block: inactive; CHT PAM: inactive; procasp3 activ: inactive

What do the screens show for `CCN(CC)CCCNC(=O)c1cc2c(=O)n(C)c3ccccc3c2n1C`?
procasp7 counter: inactive; CHT block: inactive; CHT PAM: 6.7; procasp3 activ: inactive; CHT act confirm: 49; HEK293 MP dye: -23

What do the screens show for `COc1ccc(OCC(=O)Nc2c(C(=O)N3CCC(N4CCCCC4)CC3)oc3ccccc23)cc1`?
procasp7 counter: inactive; CHT block: inactive; CHT PAM: inactive; procasp3 activ: inactive

What do the screens show for `Cn1c(=O)c2c(nc(N3CCOCC3)n2CCCNC2=NCCCCC2)n(C)c1=O`?
procasp7 counter: inactive; CHT block: inactive; CHT PAM: 8.44; procasp3 activ: inactive; CHT act confirm: 60.5; HEK293 MP dye: -63.1

What do the screens show for `CCOc1ccc(C(=O)Nc2cc(C)on2)cc1OCC`?
procasp7 counter: inactive; CHT block: inactive; CHT PAM: inactive; procasp3 activ: inactive; CHT act confirm: 46; HEK293 MP dye: -35

Results for O=C(N/N=C/c1cc([N+](=O)[O-])ccc1O)c1ccncc1 ?
procasp7 counter: inactive; CHT block: inactive; CHT PAM: inactive; procasp3 activ: inactive; CHT act confirm: 36.2; HEK293 MP dye: -38.8

Screening data deposited in PubChem BioAssay by several laboratories.
